According to ChEMBL document CHEMBL3867443, “Polyprenylated Tetraoxygenated Xanthones from the Roots of Hypericum monogynum and Their Neuroprotective Activities” (J Nat Prod, 2016):
Calls of active or inactive are those of the source. The rule behind the calls is not given here.

How the values were obtained:
[1] = Neuroprotective activity in rat PC12 cells assessed as reduction in corticosterone-induced lesions by measuring cell viability at 25 uM pretreated for 24 hrs followed by corticosterone-challenge after 48 hrs by MTT assay; type: functional, cell-based; settings: PC-12
Outline: (§1)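 PC12 cells seeded at 2 × 10^4 cells/well and pretreated 24 h with compound, then 200 μM corticosterone for 48 h. Fluoxetine 12.50 μM was the positive control. MTT absorbance read at 570 nm with 630 nm reference. Viability given as % of untreated control, mean ± SEM of three independent experiments, compared by ANOVA.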

[2] = Cytotoxicity against […] BV2 cells assessed as cell viability by MTT assay relative to control; type: toxicity, cell-based, BV-2; parameters: concentration or dose not given beside the values; settings: mouse, read-out: Activity
Outline: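 BV2 microglia in DMEM with 10% heat-inactivated FBS and penicillin/streptomycin, 37 °C, 5% CO2. Viability was read by MTT in the cells used for the NO assay, which received 2 h compound pretreatment and then LPS at 100 ng/mL final for 18 h.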

[3] = Neuroprotective activity in rat PC12 cells assessed as reduction in corticosterone-induced lesions by measuring cell viability at 6.25 uM pretreated for 24 hrs followed by corticosterone-challenge after 48 hrs by MTT assay; type: functional, cell-based; settings: PC-12; outline: as §1
BV-2 = assay: Inhibition of LPS-induced NO production in […] preincubated for 2 hrs followed by LPS-stimulation measured after 18 hrs by Griess assay; type: functional, cell-based; settings: Mus musculus
Outline: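 BV2 cells seeded at 2.5 × 10^5 cells/mL and preincubated 2 h with compound, then LPS at 100 ng/mL final for 18 h. Supernatant was mixed 1:1 with Griess reagent for 10 min at room temperature and read at 540 nm. Inhibition = (AL − A0 − AC)/(AL − A0) × 100. IC50 reported as mean ± SEM of three independent experiments. L-NMMA was the positive control.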

PC-12 = assay: Decrease in corticosterone-induced intracellular calcium level in rat PC12 cells at 6.25 to 25 uM pretreated for 24 hrs followed by corticosterone-challenge after 48 hrs by Fluo-3AM dye-based flow cytometry; type: functional, cell-based
Outline: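 PC12 cells were pretreated 24 h with compound (6.25, 12.50, 25.00 μM) or fluoxetine 12.50 μM, then exposed to 200 μM corticosterone for 48 h. Cells were loaded with Fluo-3 AM and analysed by flow cytometry. Results are mean fluorescence intensity relative to vehicle control, mean ± SEM, n = 3.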

Rattus norvegicus = species: Rattus norvegicus; assay: Cytotoxicity against rat PC12 cells at 25 uM by MTT assay; type: toxicity, cell-based; settings: pc-12, 25 µM
Outline: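 PC12 cells in DMEM with 10% FBS, 5% horse serum and penicillin/streptomycin, 37 °C, 5% CO2. Seeded at 2 × 10^4 cells/well and exposed to compound at 25.00 μM. Viability was read by MTT.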

[4] = Neuroprotective activity in rat PC12 cells assessed as reduction in corticosterone-induced lesions by measuring cell viability at 12.5 uM pretreated for 24 hrs followed by corticosterone-challenge after 48 hrs by MTT assay; type: functional, cell-based; settings: PC-12; outline: as §1

SMILES	Activity [1] [%]	viability [2] [%]	Activity [3] [%]	IC50 (BV-2) [µM]	Activity (PC-12)	Activity (Rattus norvegicus)	Activity [4] [%]
C[C@]12C[C@H](O)[C@H]3[C@@H](CCC4=CC(=O)CC[C@@]43C)[C@@H]1CC[C@@H]2C(=O)CO	52.8	–	–	–	–	–	–
C=C(C)[C@H](CC=C(C)C)Cc1c(O)c(C[C@@H](CC=C(C)C)C(=C)C)c2oc3c(O)c(O)ccc3c(=O)c2c1O	92	> 90	78.4	7.47	Active	Non-Toxic	83.8
C=C(C)C(CC=C(C)C)Cc1c(O)c(CC=C(C)C)c(O)c2c(=O)c3ccc(O)c(O)c3oc12 (centres undefined)	66	> 90	57.5	5.66	–	Non-Toxic	60.2
C=C(C)C(CC=C(C)C)Cc1c2c(c(O)c3c(=O)c4ccc(O)c(O)c4oc13)C=CC(C)(C)O2 (centres undefined)	65.4	> 90	64.8	> 50	–	Non-Toxic	71.2
C=C(C)C(CC=C(C)C)Cc1c(O)cc(O)c2c(=O)c3ccc(O)c(O)c3oc12 (centres undefined)	84.1	> 90	60.7	8.35	–	Non-Toxic	78.1
CNCCC(Oc1ccc(C(F)(F)F)cc1)c1ccccc1 (centres undefined)	–	–	–	–	–	–	70.5
CNC(=N)NCCC[C@H](N)C(=O)O [TILARGININE]	–	–	–	39.3	–	–	–
C=C(C)[C@H](CC=C(C)C)Cc1c(O)cc2oc3c(O)c(O)ccc3c(=O)c2c1O	85.9	> 90	75.2	9.6	–	Non-Toxic	78.8
